Bioassay records: PubChem BioAssay, several laboratories
An excerpt weighted towards active compounds, which were near 2.5% of everything screened.
NR2E3 ag-1 – agonists of human NR2E3 nuclear receptor. CHO-S Gal4-NCOR/VP16-NR2E3 two-hybrid, luciferase. inhibition of corepressor binding, % at 3.98 µM. actives 0.35% (n = 360,000);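 active = inhibition above the mean of all tested compounds plus 3 SD, cut at about 70% in these data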;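 also: 0% = DMSO with NR2E3 transfected cells and 100% = cells lacking NR2E3 construct; higher means lower luciferase signal from less NR2E3 corepressor binding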
NR2E3 ag-2 – NR2E3 (human) agonism | Q9Y5X4 | GST-NR2E3/biotin-RetCOR TR-FRET, 1536-well | inhibition of corepressor binding, % at 4.78 µM | actives 0.12% (n = 320,000) | AID 2300;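 active = percent inhibition above the cutoff of mean plus 3 SD of all tested compounds, set per screening campaign, cut at about 20% in these data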;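 also: 0% = DMSO wells and 100% = biotin wells as full block of FRET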
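Material – GST-tagged NR2E3 plus biotinylated RetCOR corepressor · Quantity – NR2E3 fusion 1.35 nM · Times – 5 h incubation at 4 °C · Medium – pH 7.5 Tris-based buffer · Technique – TR-FRET, Eu(K)-anti-GST donor, streptavidin-D2 acceptor, ex 340, em 617/671 nm · Benchmarks – high control biotin, low control 0.6% DMSO · Format – 1536-well plates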
proKLK7 act – proKLK7 (human) activation, primary screen. P49862. purified proKLK7, EDANS-DABCYL substrate fluorescence; 100% is mature enzyme control, 0% vehicle. activation, % at 7 µM. actives 0.9% (n = 370,000). AID 652039;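 active = activation above the mean of all tested compounds plus 3 SD, computed per campaign excluding outliers beyond control limits, cut at about 13% in these data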
JMJD2C inh – human JMJD2C demethylase inhibition; Q9H3R0; actives 0.069% (n = 330,000); GST-JMJD2C(1-420) H3K9me3 demethylation, DELFIA europium; inhibition, % at 2.35 µM;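 active = more than half of a compound's replicate wells show inhibition beyond 50%, single wells judged on their own value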;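 also: signal counts dimethyl H3K9 product captured on neutravidin plate; 0% = median of DMSO wells and 100% = 0.3 times that DMSO median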
ADAM10 inh – ADAM10 inhibition, QFRET primary screen; actives 0.62% (n = 370,000); inhibition, % at 7 µM; recombinant ADAM10, EDANS/DABCYL FRET peptide cleavage, 3 h; O14672;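 active = inhibition above a per-campaign cutoff equal to the mean of compounds falling between control-based bounds plus 3 SD, cut at about 20% in these data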;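 also: 0% = DMSO wells while the 100% control is not disclosed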
ADAM17 inh – ADAM17 inhibition, QFRET primary screen. inhibition, % at 6.95 µM. actives 0.83% (n = 370,000). P78536. recombinant ADAM17, EDANS/DABCYL FRET peptide cleavage;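 active = inhibition above the mean of compounds lying between control limits plus 3 SD, set per campaign, cut at about 8.5% in these data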;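 also: 0% = DMSO-only wells as the low control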
Target sequence (P78536 215-824 limits assumed): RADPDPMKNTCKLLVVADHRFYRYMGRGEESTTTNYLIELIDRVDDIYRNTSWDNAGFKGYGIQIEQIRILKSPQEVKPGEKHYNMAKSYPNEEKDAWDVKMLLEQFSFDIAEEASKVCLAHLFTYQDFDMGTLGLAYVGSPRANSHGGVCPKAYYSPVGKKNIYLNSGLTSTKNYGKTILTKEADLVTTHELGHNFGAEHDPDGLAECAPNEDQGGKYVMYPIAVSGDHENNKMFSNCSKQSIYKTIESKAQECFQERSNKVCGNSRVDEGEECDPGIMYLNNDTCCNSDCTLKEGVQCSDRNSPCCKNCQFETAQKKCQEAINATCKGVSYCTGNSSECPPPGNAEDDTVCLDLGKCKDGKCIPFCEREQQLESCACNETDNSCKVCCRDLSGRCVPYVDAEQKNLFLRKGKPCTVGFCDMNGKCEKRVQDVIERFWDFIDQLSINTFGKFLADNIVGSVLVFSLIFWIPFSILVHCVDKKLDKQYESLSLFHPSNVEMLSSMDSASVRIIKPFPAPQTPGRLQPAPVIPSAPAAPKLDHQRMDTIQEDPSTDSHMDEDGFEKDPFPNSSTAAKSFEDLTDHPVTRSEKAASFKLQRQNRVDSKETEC
NR2E3 ag confirm – confirmation of human NR2E3 agonists; shares compounds with NR2E3 ag-1; CHO-S mammalian two-hybrid NR2E3-NCOR, luciferase luminescence; inhibition, % at 3.98 µM; actives 51% (n = 2,300);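 active = average inhibition above a cutoff equal to the mean inhibition of all tested compounds plus one SD, cut at about 70% in these data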;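 also: 0% = DMSO in NR2E3 cells and 100% = DMSO in cells lacking NR2E3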
VP16 counter – counter-screen for NR2E3 agonists: GAL4-VP16 reporter inhibitors. shares compounds with NR2E3 ag-1. CHO-S GAL4-VP16 luciferase reporter, luminescence. inhibition, % at 3.98 µM. actives 29% (n = 2,300);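 active = mean inhibition above a cutoff equal to the average over all tested compounds plus one standard deviation, cut at about 70% in these data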;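 also: luciferase from a UAS reporter driven by GAL4-VP16 transactivation; 0% = DMSO with VP16-transfected cells and 100% = DMSO with cells lacking VP16; higher means less reporter light so more repression of VP16 activity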
Starred values were filed as active, the others as inactive.

Cc1ccc(C)c(NC(=S)N2CCC(NC(=O)c3ccco3)CC2)c1 was read as NR2E3 ag-1 -13, NR2E3 ag-2 6, proKLK7 act 0, JMJD2C inh -1, ADAM10 inh -5 and ADAM17 inh 1.
For O=c1cc(-c2ccccc2Cl)oc2c([N+](=O)[O-])c(O)cc(O)c12 the results were NR2E3 ag-1 98*, NR2E3 ag-2 6, proKLK7 act 1, JMJD2C inh 4, ADAM10 inh -7, ADAM17 inh -2, NR2E3 ag confirm 99* and VP16 counter 91*.
`Cc1c(Cl)ccc2sc(N3CCN(C(=O)C4=COCCO4)CC3)nc12` gave NR2E3 ag-1 79*, NR2E3 ag-2 -4, proKLK7 act 0, JMJD2C inh inconclusive, ADAM10 inh 5, ADAM17 inh 1, NR2E3 ag confirm 90* and VP16 counter 55.
`COc1ccc(NC(=O)C2Cc3c(-c4ccc(Cl)cc4)ccnc3O2)cc1OC` (stereo unspecified) gave NR2E3 ag-1 78*, proKLK7 act 0, ADAM10 inh 3, ADAM17 inh 1, NR2E3 ag confirm 82* and VP16 counter 65.
C[C@H](NC(=O)c1nc[nH]c1C(=O)NCCCCCNC(=O)OC(C)(C)C)C(=O)OCc1ccccc1 was read as NR2E3 ag-1 -24, NR2E3 ag-2 2, proKLK7 act 1, JMJD2C inh 5, ADAM10 inh 10 and ADAM17 inh 4.
O=S(=O)(c1cccs1)N1CCC(c2cn3ccccc3n2)CC1 was read as proKLK7 act 1, ADAM10 inh -31 and ADAM17 inh -9.
`O=C(NCCc1cn2ccccc2n1)c1cc(COc2ccc3ncccc3c2)on1` gave NR2E3 ag-1 53, NR2E3 ag-2 0, proKLK7 act 0, JMJD2C inh -1, ADAM10 inh -4, ADAM17 inh -5, NR2E3 ag confirm 70 and VP16 counter 60.
For COC(=O)C1=CN(c2ccc(OC)cc2)C(N)=C(C#N)C1c1ccccc1F (stereo unspecified) the results were proKLK7 act -2, ADAM10 inh -5 and ADAM17 inh -4.
Screening C=CCN1C(=O)[C@@H](CC(=O)N2CCC(c3ccccc3)CC2)[C@]2(C(=O)OC)CCCCC=C12 returned proKLK7 act 0, ADAM10 inh 1 and ADAM17 inh 1.
CCCCOC(=O)c1[nH]c2c(c1C)C(=O)CC(c1cc(OC)c(OC)c(OC)c1)C2 (stereo unspecified) was read as NR2E3 ag-1 89*, NR2E3 ag-2 1, proKLK7 act 0, JMJD2C inh 6, ADAM10 inh 0, ADAM17 inh 5, NR2E3 ag confirm 84* and VP16 counter 61.
For O=c1cc(CO)oc(C(Nc2ccccn2)c2cccc(F)c2)c1O (stereo unspecified) the results were NR2E3 ag-1 -14, NR2E3 ag-2 -3, proKLK7 act 0, JMJD2C inh -13, ADAM10 inh -15 and ADAM17 inh -1.
For O=[N+]([O-])c1ccc(Cl)c(CN2CCN(c3ncccn3)CC2)c1 the results were NR2E3 ag-1 -12, NR2E3 ag-2 -2, proKLK7 act 0, JMJD2C inh -1, ADAM10 inh 0 and ADAM17 inh 0.
Screening Cc1[nH]nc(S(=O)CC(=O)O)c1[N+](=O)[O-] (stereo unspecified) returned NR2E3 ag-1 59, NR2E3 ag-2 4, proKLK7 act 0, JMJD2C inh -3, ADAM10 inh 2, ADAM17 inh 1, NR2E3 ag confirm 1 and VP16 counter -7.
`Cc1sc(NC(=O)/C=C/c2ccc3c(c2)OCO3)nc1-c1ccccc1` gave NR2E3 ag-1 57, NR2E3 ag-2 5, proKLK7 act -2, JMJD2C inh -2, ADAM10 inh -4, ADAM17 inh -5, NR2E3 ag confirm 85* and VP16 counter 31.
CCCCN(C(C)=O)c1ccc2c(c1)C1CC2CCN1C(=O)OCc1ccccc1 (stereo unspecified) was read as NR2E3 ag-1 68, proKLK7 act 0, ADAM10 inh -1, ADAM17 inh -2, NR2E3 ag confirm 91* and VP16 counter 69.
For CCCCNC(=O)[C@@H]1CC=C[C@@H]2CCN(C3CC3)C(=O)[C@@H]21 the results were NR2E3 ag-1 -28, NR2E3 ag-2 -2, proKLK7 act 0, JMJD2C inh -13, ADAM10 inh -6 and ADAM17 inh -3.
For O=C(Nc1ccc2c(c1)OCCO2)NC1(C(F)(F)F)Oc2ccccc2O1 the results were NR2E3 ag-1 58, NR2E3 ag-2 -1, proKLK7 act -1, JMJD2C inh -13, ADAM10 inh 14, ADAM17 inh 2, NR2E3 ag confirm 10 and VP16 counter -35.
Screening N#CC(C#N)=C(Nc1ccc(F)cc1)SCc1cccc(F)c1 returned NR2E3 ag-1 81*, NR2E3 ag-2 -1, proKLK7 act 0, JMJD2C inh -2, ADAM10 inh 12, ADAM17 inh 6, NR2E3 ag confirm 89* and VP16 counter 88*.
Screening Cc1ccnc(NC(=O)CCCOc2cc(=O)n(C)c3ccccc23)c1 returned NR2E3 ag-1 58, NR2E3 ag-2 1, proKLK7 act 1, JMJD2C inh -3, ADAM10 inh -10, ADAM17 inh 0, NR2E3 ag confirm 73* and VP16 counter 28.
O=C(Nc1ccc(S(=O)(=O)N2CCCC2)cc1)c1ccc(CN2CCc3ccccc3C2)cc1 was read as NR2E3 ag-1 54, NR2E3 ag-2 1, proKLK7 act 0, JMJD2C inh -23, ADAM10 inh 12, ADAM17 inh 5, NR2E3 ag confirm 67 and VP16 counter 66.
For COc1ccc(CCN(C)C(=O)c2cccc(S(=O)(=O)N3CCN(c4ccc(F)cc4)CC3)c2)cc1OC the results were NR2E3 ag-1 61, proKLK7 act 1, ADAM10 inh -9, ADAM17 inh 2, NR2E3 ag confirm 61 and VP16 counter 47.
Screening COC(=O)[C@]12C[C@H](CC(=O)NCCC(C)C)C(=O)N(CCc3ccc(OC)c(OC)c3)C1=C[C@H](C1CCCC1)O[C@@H]2C returned proKLK7 act 0, ADAM10 inh 6 and ADAM17 inh 2.
`CCOc1ccc(S(=O)(=O)N2CCCCC2)c2ccccc12` gave NR2E3 ag-1 58, NR2E3 ag-2 0, proKLK7 act 0, JMJD2C inh 6, ADAM10 inh -8, ADAM17 inh 0, NR2E3 ag confirm 55 and VP16 counter -10.
For COc1ccc(S(=O)(=O)NCCCn2ccnc2)cc1Cl the results were NR2E3 ag-1 -3, NR2E3 ag-2 1, proKLK7 act 0, JMJD2C inh -6, ADAM10 inh 6 and ADAM17 inh 4.
